Data on 14 molecules can be found in ChEMBL document CHEMBL1138007, “Examining the correlations between GSK-3 inhibitory properties and anti-convulsant efficacy of valproate and valproate-related compounds” (Bioorg Med Chem Lett, 2004).

The source made the active and inactive calls. The rule behind the calls is not given here.

Assay [1] can be described thus: Inhibitory activity (0.5 mM) against Glycogen synthase kinase-3 beta, expressed as percent control. Details: scale not given: the % may be the effect or the level left. The method in brief: (§1)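 Recombinant GSK-3α or β, preincubated with compound (0-4 mM), then given phospho-glycogen synthase peptide-2 substrate and [γ-³²P]-ATP plus unlabelled ATP. Buffer: 20 mM MOPS, 0.25 mM Mg acetate, 5 mM MgCl₂, 5 mM β-glycerophosphate, 1 mM EGTA, 0.25 mM Na₃VO₄, 0.25 mM DTT. Reaction ran 30 min at 30 °C, then was spotted on phosphocellulose, acid-washed and scintillation-counted. Background-subtracted counts were normalized to uninhibited activity.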

Assay [2] in a line: Inhibitory activity (4 mM) against Glycogen synthase kinase-3 beta, expressed as percent control. Details: scale not given: the % may be the effect or the level left. The following applies: in the assay text read “(0.5 mM)” for “(4 mM)”. The method in brief: as §1
In assay [3] the target is Glycogen synthase kinase-3 alpha (Homo sapiens) (UniProt P49840). As to the kind of experiment: Inhibitory activity (0.5 mM) against Glycogen synthase kinase-3 alpha, expressed as percent control. Details: scale not given: the % may be the effect or the level left. An outline of the steps: as §1
Sequence of Glycogen synthase kinase-3 alpha (Homo sapiens) (P49840 2-483 limits assumed): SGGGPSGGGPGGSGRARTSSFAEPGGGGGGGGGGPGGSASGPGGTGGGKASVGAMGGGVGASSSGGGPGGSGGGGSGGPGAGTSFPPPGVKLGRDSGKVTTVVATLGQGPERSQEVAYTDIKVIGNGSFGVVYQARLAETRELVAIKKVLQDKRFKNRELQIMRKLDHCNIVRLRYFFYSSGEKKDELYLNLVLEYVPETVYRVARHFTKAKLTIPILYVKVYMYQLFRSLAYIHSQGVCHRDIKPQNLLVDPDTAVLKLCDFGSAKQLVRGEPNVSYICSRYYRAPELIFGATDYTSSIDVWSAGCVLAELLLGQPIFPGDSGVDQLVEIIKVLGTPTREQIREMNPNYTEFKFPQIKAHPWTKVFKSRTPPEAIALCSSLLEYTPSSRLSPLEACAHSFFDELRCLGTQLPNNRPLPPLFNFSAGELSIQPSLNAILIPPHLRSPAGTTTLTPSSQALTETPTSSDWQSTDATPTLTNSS
For assay [4] the target is unchanged. As to the kind of experiment: Inhibitory activity (4 mM) against Glycogen synthase kinase-3 alpha, expressed as percent control. Further details: scale not given: the % may be the effect or the level left. The method in brief: as §1
Assay [5] can be described thus: Anti-convulsant activity in experimental animal model; + = less effective. The assay is classed as functional.
Assay [6] in a line: Anti-convulsant activity in experimental animal model; +++ = more effective. The assay is classed as functional.
Assay [7] deals with Glycogen synthase kinase-3 alpha (Homo sapiens) (UniProt P49840). As to the kind of experiment: Inhibitory activity against Glycogen synthase kinase-3 alpha, expressed as percent control. Details: concentration or dose not given beside the values. An outline of the steps:
as §1

Assay [8] can be described thus: Inhibitory activity against Glycogen synthase kinase-3 beta, expressed as percent control. Details: concentration or dose not given beside the values. An outline of the steps: as §1
The nature of assay [9]: Inhibitory activity (20 mM) against Glycogen synthase kinase-3 beta, expressed as percent control. Details: scale not given: the % may be the effect or the level left.
Assay [10] is described as follows: Anti-convulsant activity in experimental animal model; ++ = relative to valproate. The assay is classed as functional.

For the molecule `CCC(CC)C(=O)O`, the Control in assay [1] came to 56.1%; in [2], 56.1%; in assay [3] it was 88.3%; in assay [4], 0.5%. In addition, the Activity entry in assay [5] is “Weak activity”.

`CCCC(CCC)C(=O)NO`: in assay [6], the outcome was Active. The Control in assay [7] was 54.2%; in assay [8], 49.1%.

For `CC/C=C(\CCC)C(=O)OC`, the values for the Control in assay [7] and in assay [8] were 61.3% and 33.3%, respectively.

With `CCCC(CCC)C(=O)OC`, the Control in assay [7] turned out to be 104%; in assay [8] it was 81.8%.

As for `CCCC(C)(CCC)C(=O)OC`, the Control in assay [7] worked out at 99.7%; in assay [8], 122%.

In the case of `C=CCC(CCC)C(=O)OC` (stereo not given), the Control turned out to be 99.9% in assay [7] and 123% in assay [8].

As for `[Cl-].[Li+]`, in assay [9], the Control amounted to 19.5%.

For the molecule `CCCC(C)(CCC)C(=O)O`, the outcome in [6] was Active. Moreover, the Control in [7] was determined as 67.4%; in assay [8], 24.8%.

In the case of `CCCC(CCC)C(N)=O`, the result in assay [6] was Active. The values for the Control in assay [7] and in assay [8] were 96.6% and 83.9%, respectively.

On to `CC/C=C(\CCC)C(=O)O`, for which, in [10], the outcome was Active. Further, the Control in assay [7] is 100%; in assay [8] it was 91.3%.

In the case of `CCCC(CCC)C(=O)O`, the outcome in assay [10] was Active. Further, the Control in assay [7] came to 80.4%; in [8], 35.5%.

Take `C=CCC(CCC)C(=O)O` (stereo not given): the result in assay [6] was Active. Further, the Control worked out at 99.2% in assay [7] and 57.7% in [8].

The molecule `O=C1NC(=O)C(c2ccccc2[N+](=O)[O-])=C1Nc1ccc(O)c(Cl)c1` displayed a Control in [9] of 4.6%.

As to `C=CCC(CCC)C(=O)OC(C)C` (stereo not given), the Control was 87.9% in assay [7] and 110% in assay [8].
